The structures appear in SMILES notation. pIC50: −log10 of the molar value. The source made the active and inactive calls. The calls are words filed in the database; no cut-off is given here.

Series [1] addresses Mitogen-activated protein kinase kinase kinase 13 (Homo sapiens) (UniProt O43283). Description: Inhibition of human full length LZK (M1 to W966 residues) expressed in bacterial expression system assessed as residual activity at 10 uM by kinome scan method relative to control. The procedure, abridged: (§1)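 KINOMEscan binding assay, test compound at 10 μM against a 52-kinase panel. % Ctrl = (compound signal − positive control signal)/(negative control signal − positive control signal) × 100, with DMSO as negative control (100%) and a positive control (0%).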

For series [2], the system named is U87. The series is described as follows: Inhibition of PI3K in human U87MG cells assessed as suppression of phosphorylation of AKT at Thr308 residue at 25 nM after 3 hrs by Western blot analysis. The series is classed as cell-based. In outline:
(§2)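 U87MG cells seeded at 1×10^6 per well, incubated overnight at 37 °C, 5% CO₂, then treated at various concentrations for 3 h at 37 °C. Western blot for phospho-Akt (Ser473, Thr308), phospho-S6 (Ser235/236) and phospho-4E-BP1 (Thr37/46), with GAPDH as internal control. Bands quantified as mean ± SD, n = 3 biological replicates, versus untreated cells.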
For orientation: In western blotting, separated proteins are transferred to a membrane and probed.

Series [3] deals with Phosphatidylinositol 4-phosphate 3-kinase C2 domain-containing subunit beta (Homo sapiens) (UniProt O00750). Description: Inhibition of human partial length PIK3C2B (M1 to L1634 residues) expressed in bacterial expression system assessed as residual activity at 10 uM by kinome scan method relative to control. In outline: as §1
Series [4] concerns the target Phosphatidylinositol 4,5-bisphosphate 3-kinase catalytic subunit gamma isoform (Homo sapiens, UniProt P48736). Description: Inhibition of recombinant human full-length His-tagged PI3Kgamma expressed in baculovirus expression system using PIP2 as substrate measured after 1 hr by ADP-glo assay. In general terms: In ADP-Glo the light output rises with the ADP produced.

Series [5] deals with U-87 MG. Description: Growth inhibition of human U87MG cells after 72 hrs by sulforhodamine B assay. The series is classed as functional, U-87MG ATCC. On the technique in general: In SRB staining, fixed cells bind dye roughly in proportion to their protein.
Series [6] has as its target AP2-associated protein kinase 1 (Homo sapiens) (UniProt Q2M2I8). Description: Inhibition of human partial length AAK1 (G25 to L333 residues) expressed in bacterial system assessed as residual activity at 10 uM by kinome scan method relative to control. The procedure, abridged:
as §1

Series [7] deals with T1, Phosphatidylinositol 4,5-bisphosphate 3-kinase catalytic subunit beta isoform (Homo sapiens, UniProt P42338). Description: Inhibition of human partial length PIK3CB (P118 to S1070 residues) expressed in mammalian expression system assessed as residual activity at 10 uM by kinome scan method relative to control. The procedure, abridged: (§3)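 KINOMEscan competitive binding screen at 10 μM test compound against a 52-kinase panel. Output is % Ctrl = (test signal − positive control signal)/(negative control signal − positive control signal) × 100. DMSO is the negative control (100%) and the positive control is set to 0%.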

The target of series [8] is Cyclin-dependent kinase-like 5 (Homo sapiens) (UniProt O76039). Description: Inhibition of human partial length CDKL5 (M1 to S337 residues) expressed in mammalian expression system assessed as residual activity at 10 uM by kinome scan method relative to control. The procedure, abridged: as §1
The target in series [9] is T2, Serine/threonine-protein kinase mTOR (Homo sapiens, UniProt P42345). The series is described as follows: Inhibition of mTOR in human U87MG cells assessed as suppression of phosphorylation of S6 ribosomal at 25 nM after 3 hrs by Western blot analysis. Particulars: U87.
For series [10], the target named is Dual specificity mitogen-activated protein kinase kinase 5 (Homo sapiens) (UniProt Q13163). Description: Inhibition of human partial length MEK5 (L98 to P448 residues) expressed in mammalian expression system assessed as residual activity at 10 uM by kinome scan method relative to control. In outline:
as §1

In series [11] the target is Interleukin-1 receptor-associated kinase 3 (Homo sapiens) (UniProt Q9Y616). Description: Inhibition of human partial length IRAK3 (V147 to E596 residues) expressed in bacterial expression system assessed as residual activity at 10 uM by kinome scan method relative to control. The procedure, abridged:
as §1

The target of series [12] is T1, Phosphatidylinositol 4,5-bisphosphate 3-kinase catalytic subunit beta isoform. Description: Inhibition of PI3Kbeta (unknown origin) using PIP2 as substrate measured after 1 hr by ADP-glo assay.
The target of series [13] is T2, Serine/threonine-protein kinase mTOR. The series is described as follows: Inhibition of recombinant human N-terminal FLAG-tagged mTOR (1362 to end amino acids) using ULight-4E-BP1 as substrate incubated for 1 hr by LANCE Ultra assay.
For series [14], the target named is Cyclin-dependent kinase 8 (Homo sapiens) (UniProt P49336). The series is described as follows: Inhibition of human partial length CDK8 (M1 to T360 residues) expressed in bacterial system assessed as residual activity at 10 uM by kinome scan method relative to control. In outline: as §1
Series [15] can be described thus: Cmax in Sprague-Dawley rat at 5 mg/kg, po. The conditions noted are these: in vivo. The series is classed as ADME, organism-based. More on the design: route oral, dose 5 mg/kg. In outline: (§4)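 Male Sprague-Dawley rats (n = 3) given a single oral gavage of 5 mg/kg as a homogeneous opaque suspension in 0.5% methylcellulose; plasma concentration-time curves used to derive mean PK parameters.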

For series [16], the target named is Serine/threonine-protein kinase 32A (Homo sapiens) (UniProt Q8WU08). Description: Inhibition of human full length YANK1 (M1 to L396 residues) expressed in mammalian expression system assessed as residual activity at 10 uM by kinome scan method relative to control. The procedure, abridged: as §1
For series [17], the target named is Citron Rho-interacting kinase (Homo sapiens) (UniProt O14578). The series is described as follows: Inhibition of human partial length CIT (M68 to E432 residues) expressed in bacterial expression system assessed as residual activity at 10 uM by kinome scan method relative to control. The procedure, abridged: as §1
In series [18] the target is Cyclin-dependent kinase-like 3 (Homo sapiens) (UniProt Q8IVW4). The series is described as follows: Inhibition of human partial length CDKL1 (M1 to D327 residues) expressed in bacterial system assessed as residual activity at 10 uM by kinome scan method relative to control. The procedure, abridged: as §1
The target in series [19] is Cyclin-dependent kinase-like 1 (Homo sapiens) (UniProt Q00532). Description: Inhibition of human partial length CDKL1 (M1 to I358 residues) expressed in bacterial system assessed as residual activity at 10 uM by kinome scan method relative to control. The procedure, abridged: as §1
Series [20] can be described thus: AUC(0 to infinity) in Sprague-Dawley rat at 5 mg/kg, po. The series is classed as ADME, organism-based. Further details: time infinity, route oral, dose 5 mg/kg. Particulars: in vivo. In outline: as §4
Series [21] addresses Serine/threonine-protein kinase PRP4 homolog (Homo sapiens) (UniProt Q13523). Description: Inhibition of human partial length PRP4 (D657 to I1007 residues) expressed in bacterial expression system assessed as residual activity at 10 uM by kinome scan method relative to control. The procedure, abridged: as §3
In series [22] the target is Ephrin type-B receptor 6 (Homo sapiens) (UniProt O15197). The series is described as follows: Inhibition of human partial length EPHB6 (Q634 to P948 residues) expressed in mammalian expression system assessed as residual activity at 10 uM by kinome scan method relative to control. In outline: as §1
Series [23] deals with U87. The series is described as follows: Inhibition of PI3K in human U87MG cells assessed as suppression of phosphorylation of AKT at Ser473 residue at 25 nM after 3 hrs by Western blot analysis. The series is classed as cell-based. In outline:
as §2

In series [24] the target is Tyrosine-protein kinase receptor Tie-1 (Homo sapiens) (UniProt P35590). The series is described as follows: Inhibition of human partial length TIE1 (T819 to A1138 residues) expressed in bacterial expression system assessed as residual activity at 10 uM by kinome scan method relative to control. The procedure, abridged: as §3

Sequence of Cyclin-dependent kinase 8 (Homo sapiens) (P49336 whole entry, the tested form may be a part): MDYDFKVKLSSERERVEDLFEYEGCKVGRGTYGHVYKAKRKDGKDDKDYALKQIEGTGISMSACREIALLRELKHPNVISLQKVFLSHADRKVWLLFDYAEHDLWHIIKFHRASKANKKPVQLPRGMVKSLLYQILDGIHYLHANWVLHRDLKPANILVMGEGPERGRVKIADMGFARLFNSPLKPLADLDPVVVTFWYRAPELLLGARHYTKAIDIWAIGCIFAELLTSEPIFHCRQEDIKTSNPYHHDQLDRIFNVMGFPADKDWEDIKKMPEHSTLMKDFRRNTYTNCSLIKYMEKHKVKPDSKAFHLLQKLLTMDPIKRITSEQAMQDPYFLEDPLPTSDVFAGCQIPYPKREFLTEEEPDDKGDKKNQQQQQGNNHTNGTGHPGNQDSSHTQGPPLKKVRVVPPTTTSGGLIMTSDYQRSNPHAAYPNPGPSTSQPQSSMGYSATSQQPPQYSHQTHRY
Sequence of Cyclin-dependent kinase-like 5 (Homo sapiens) (O76039 whole entry, the tested form may be a part): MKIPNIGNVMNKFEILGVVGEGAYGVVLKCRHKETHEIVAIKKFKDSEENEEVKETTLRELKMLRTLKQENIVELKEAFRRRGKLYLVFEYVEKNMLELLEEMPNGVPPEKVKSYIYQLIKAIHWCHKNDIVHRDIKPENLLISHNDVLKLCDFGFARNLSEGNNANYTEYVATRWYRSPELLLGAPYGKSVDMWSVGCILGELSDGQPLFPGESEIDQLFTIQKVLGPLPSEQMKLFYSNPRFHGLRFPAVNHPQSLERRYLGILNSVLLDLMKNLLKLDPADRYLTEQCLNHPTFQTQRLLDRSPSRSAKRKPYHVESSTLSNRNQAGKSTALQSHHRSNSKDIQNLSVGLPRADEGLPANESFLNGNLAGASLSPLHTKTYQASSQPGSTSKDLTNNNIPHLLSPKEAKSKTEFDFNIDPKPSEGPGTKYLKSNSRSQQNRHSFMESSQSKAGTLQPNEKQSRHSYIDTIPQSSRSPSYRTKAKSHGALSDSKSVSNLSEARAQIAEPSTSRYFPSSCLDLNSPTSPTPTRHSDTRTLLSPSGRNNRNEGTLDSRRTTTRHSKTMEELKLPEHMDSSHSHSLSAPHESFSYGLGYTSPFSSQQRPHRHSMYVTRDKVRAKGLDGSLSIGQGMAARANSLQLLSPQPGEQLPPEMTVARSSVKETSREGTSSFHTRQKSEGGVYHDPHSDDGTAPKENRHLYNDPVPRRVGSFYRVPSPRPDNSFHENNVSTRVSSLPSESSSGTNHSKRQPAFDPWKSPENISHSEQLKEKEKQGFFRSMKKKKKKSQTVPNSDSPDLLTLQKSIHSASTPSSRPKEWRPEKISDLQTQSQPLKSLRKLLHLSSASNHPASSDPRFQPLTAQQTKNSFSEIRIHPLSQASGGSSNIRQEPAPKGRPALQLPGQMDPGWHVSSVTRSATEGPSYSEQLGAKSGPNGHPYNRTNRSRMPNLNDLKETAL
Sequence of AP2-associated protein kinase 1 (Homo sapiens) (Q2M2I8 whole entry, looked up, the tested form may be a part): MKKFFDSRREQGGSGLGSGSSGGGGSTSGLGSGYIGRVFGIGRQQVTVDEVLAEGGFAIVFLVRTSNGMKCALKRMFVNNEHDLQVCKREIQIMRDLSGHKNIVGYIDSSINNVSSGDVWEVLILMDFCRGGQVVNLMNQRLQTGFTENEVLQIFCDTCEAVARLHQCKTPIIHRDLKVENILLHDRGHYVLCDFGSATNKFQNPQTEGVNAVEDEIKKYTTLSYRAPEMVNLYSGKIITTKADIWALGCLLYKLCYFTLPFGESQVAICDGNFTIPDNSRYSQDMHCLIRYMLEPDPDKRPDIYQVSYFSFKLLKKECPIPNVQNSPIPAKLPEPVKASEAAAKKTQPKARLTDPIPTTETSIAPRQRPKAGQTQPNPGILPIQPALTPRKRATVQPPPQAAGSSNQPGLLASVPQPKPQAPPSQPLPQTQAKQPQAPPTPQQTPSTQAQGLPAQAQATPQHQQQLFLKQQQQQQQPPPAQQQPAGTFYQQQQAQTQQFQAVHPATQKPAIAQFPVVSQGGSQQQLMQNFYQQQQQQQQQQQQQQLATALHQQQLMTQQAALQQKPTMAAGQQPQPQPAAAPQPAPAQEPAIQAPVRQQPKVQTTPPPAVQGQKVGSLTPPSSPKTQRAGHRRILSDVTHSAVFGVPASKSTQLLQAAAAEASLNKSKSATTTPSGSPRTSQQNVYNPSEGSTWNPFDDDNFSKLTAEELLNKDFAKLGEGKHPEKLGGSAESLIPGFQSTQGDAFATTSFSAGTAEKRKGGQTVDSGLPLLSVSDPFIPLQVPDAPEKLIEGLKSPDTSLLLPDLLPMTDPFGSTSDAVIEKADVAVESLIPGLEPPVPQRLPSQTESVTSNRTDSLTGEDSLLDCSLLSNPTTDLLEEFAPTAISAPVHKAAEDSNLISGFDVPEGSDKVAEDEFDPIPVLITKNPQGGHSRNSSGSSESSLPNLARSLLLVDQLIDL
Sequence of Ephrin type-B receptor 6 (Homo sapiens) (O15197 whole entry, the tested form may be a part): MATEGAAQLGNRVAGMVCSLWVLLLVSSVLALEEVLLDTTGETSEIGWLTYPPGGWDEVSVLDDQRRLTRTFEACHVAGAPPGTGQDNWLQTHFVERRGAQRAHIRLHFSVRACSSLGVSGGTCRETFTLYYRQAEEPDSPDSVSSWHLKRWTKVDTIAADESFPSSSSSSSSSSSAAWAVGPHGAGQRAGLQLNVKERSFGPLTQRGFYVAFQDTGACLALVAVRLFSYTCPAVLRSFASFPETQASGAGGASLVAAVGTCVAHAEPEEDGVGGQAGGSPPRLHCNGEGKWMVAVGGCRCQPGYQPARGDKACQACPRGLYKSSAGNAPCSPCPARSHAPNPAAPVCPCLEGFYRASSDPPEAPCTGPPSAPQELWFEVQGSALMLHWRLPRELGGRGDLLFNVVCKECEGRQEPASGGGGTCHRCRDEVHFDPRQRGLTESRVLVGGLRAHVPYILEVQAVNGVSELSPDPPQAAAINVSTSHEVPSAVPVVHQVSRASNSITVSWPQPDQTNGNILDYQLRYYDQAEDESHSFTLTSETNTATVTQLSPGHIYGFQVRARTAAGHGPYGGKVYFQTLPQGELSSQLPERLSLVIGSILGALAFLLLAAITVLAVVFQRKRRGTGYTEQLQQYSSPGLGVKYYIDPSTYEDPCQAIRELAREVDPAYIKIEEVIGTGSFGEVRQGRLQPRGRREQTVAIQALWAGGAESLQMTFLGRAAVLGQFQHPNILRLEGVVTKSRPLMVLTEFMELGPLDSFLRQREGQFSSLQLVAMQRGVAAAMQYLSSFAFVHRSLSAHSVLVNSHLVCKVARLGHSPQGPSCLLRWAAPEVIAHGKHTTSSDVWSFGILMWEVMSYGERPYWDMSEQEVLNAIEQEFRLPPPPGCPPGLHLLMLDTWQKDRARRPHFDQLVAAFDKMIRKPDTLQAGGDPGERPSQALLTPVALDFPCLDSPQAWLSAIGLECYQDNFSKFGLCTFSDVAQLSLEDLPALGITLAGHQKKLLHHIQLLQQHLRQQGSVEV
Sequence of Phosphatidylinositol 4,5-bisphosphate 3-kinase catalytic subunit gamma isoform (P48736 whole entry, canonical isoform): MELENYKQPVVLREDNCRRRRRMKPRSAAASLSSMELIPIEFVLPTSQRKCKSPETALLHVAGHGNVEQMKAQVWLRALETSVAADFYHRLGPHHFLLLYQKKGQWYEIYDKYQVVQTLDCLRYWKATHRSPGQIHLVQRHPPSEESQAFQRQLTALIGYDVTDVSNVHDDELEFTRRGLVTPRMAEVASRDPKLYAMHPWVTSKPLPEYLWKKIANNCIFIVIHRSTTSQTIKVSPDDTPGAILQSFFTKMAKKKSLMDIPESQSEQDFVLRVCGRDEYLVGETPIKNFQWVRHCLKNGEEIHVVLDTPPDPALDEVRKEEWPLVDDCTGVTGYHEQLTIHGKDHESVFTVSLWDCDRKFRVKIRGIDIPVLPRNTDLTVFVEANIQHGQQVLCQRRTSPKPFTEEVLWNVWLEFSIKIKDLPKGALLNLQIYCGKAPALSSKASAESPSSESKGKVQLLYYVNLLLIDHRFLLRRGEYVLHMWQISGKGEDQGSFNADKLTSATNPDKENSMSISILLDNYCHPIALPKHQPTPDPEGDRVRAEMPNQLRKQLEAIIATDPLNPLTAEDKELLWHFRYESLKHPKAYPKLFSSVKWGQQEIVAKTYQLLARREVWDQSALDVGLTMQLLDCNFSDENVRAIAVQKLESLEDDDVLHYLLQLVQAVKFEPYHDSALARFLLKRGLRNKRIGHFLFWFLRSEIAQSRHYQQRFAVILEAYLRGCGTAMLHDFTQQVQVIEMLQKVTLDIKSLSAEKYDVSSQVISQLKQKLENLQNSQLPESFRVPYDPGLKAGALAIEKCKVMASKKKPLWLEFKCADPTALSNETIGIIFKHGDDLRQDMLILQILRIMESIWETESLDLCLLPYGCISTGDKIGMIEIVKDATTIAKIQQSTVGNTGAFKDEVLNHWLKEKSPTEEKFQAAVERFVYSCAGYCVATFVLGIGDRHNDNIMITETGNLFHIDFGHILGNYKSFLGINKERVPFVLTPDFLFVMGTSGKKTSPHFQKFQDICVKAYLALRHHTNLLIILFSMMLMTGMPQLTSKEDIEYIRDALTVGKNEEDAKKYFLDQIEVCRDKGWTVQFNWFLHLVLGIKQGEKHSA
Sequence of Serine/threonine-protein kinase 32A (Homo sapiens) (Q8WU08 whole entry, the tested form may be a part): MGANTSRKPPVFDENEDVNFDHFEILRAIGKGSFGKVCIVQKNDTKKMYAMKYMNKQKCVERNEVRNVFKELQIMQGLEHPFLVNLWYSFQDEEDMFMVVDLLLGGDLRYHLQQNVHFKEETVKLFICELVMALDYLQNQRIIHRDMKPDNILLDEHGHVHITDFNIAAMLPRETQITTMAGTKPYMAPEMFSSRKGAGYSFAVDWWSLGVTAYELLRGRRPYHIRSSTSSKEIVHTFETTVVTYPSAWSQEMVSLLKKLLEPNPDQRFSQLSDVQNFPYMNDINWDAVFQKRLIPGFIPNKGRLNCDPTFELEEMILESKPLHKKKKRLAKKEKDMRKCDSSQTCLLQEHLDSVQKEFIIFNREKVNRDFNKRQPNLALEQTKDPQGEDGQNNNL

For `COc1ncc(-c2ccc3nccc(/C(C)=C/C(=O)N4CCN(C)CC4)c3c2)cc1NS(=O)(=O)c1ccc(F)cc1F`, the Activity in [1] was 53%; in series [3] it was 0%; in [6], 44%; in series [7], 0%; in series [8] it was 69%; in series [10] it was 63%. Also, the Activity worked out at 24% in [11]; 96% in series [14]; 84% in series [16]; 71% in series [17]; 100% in series [18]; 82% in series [19]. Besides, the Activity in series [21] was 100%; in series [22], 11%; in series [24] it was 71%. Moreover, the inhibition result in [2], in [9] and in series [23] was “Active” in each case. The pIC50 was 8.89 in [4], 9.17 in series [12] and 8.30 in series [13]. The GI50 in series [5] was 140 nM. For the same compound, in [15], the concentration peaked (Cmax) at 903 ng/mL. The compound also yielded an AUC(0-inf) in [20] of 1450 ng·h/mL.

What is called pIC50 is −log10 of the IC50, conventionally taken in molar units. By GI50 is commonly meant the concentration that inhibits growth by half. The low end stands for greater sensitivity of the cells, the high end for lower sensitivity of the cells. By Cmax is commonly meant the peak of the concentration-time curve. For orientation: AUC(0-inf) means the area under the concentration-time curve extrapolated to infinity.

For the origin of these results see ChEMBL document CHEMBL4732196, “Structural optimization towards promising β-methyl-4-acrylamido quinoline derivatives as PI3K/mTOR dual inhibitors for anti-cancer therapy: The in vitro and in vivo biological evaluation” (Eur J Med Chem, 2021).
